Measurements reported in ChEMBL document CHEMBL5653631, “A Potent and Selective ULK1 Inhibitor Suppresses Autophagy and Sensitizes Cancer Cells to Nutrient Stress” (iScience, 2018).
Calls of active or inactive are those of the source. The calls are words filed in the database; no cut-off is given here.

Assays:
[1] = biological target: T1, Myotonin-protein kinase (Homo sapiens) (UniProt Q09013); assay: Inhibition of human recombinant DMPK1 at 40 nM in presence of ATP by radiometric assay relative to control
T1 sequence (whole entry): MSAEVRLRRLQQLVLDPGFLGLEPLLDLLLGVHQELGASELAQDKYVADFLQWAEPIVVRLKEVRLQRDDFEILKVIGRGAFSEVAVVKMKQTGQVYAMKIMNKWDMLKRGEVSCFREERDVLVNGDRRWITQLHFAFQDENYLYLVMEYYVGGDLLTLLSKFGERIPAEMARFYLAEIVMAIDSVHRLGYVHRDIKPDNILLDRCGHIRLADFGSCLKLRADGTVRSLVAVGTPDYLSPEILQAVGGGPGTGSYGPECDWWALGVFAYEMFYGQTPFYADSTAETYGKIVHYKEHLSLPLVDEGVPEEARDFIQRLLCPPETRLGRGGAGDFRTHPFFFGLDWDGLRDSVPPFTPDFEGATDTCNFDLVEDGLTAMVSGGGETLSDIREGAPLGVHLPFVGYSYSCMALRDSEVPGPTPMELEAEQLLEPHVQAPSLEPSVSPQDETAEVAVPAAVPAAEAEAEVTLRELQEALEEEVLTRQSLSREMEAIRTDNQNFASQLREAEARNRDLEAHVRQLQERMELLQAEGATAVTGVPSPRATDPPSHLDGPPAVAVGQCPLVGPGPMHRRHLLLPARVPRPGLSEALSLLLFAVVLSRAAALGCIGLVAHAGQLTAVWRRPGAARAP

[2] = biological target: Vascular endothelial growth factor receptor 3 (Homo sapiens) (UniProt P35916); assay: Inhibition of human recombinant FLT4 at 40 nM related to control ULK1
[3] = system: U2OS; assay: Inhibition of autophagy in human U2OS cells assessed as ATG12-positive puncta formation at 5 uM incubated for 2.5 hrs in presence of AZD8055 by Fluorescent microscopy based analysis; assay type: functional, cell-based
In short: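 U2OS cells treated 2.5 hr with vehicle or 100 nM AZD8055, with or without 5 μM inhibitor; fixed and immunostained for endogenous ATG12; ATG12-positive puncta (phagophores) assessed by fluorescence microscopy.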

[4] = biological target: DNA-PK/Ku70/Ku85 (Homo sapiens) (UniProt P78527+P12956+P13010); assay: Inhibition of human recombinant DNAPK at 15 nM related to control ULK1; assay type: protein-complex assay
[5] = biological target: Serine/threonine-protein kinase N2 (Homo sapiens) (UniProt Q16513); assay: Inhibition of human recombinant PKN2 at 15 nM in presence of ATP by radiometric assay relative to control
[6] = biological target: T2, Tyrosine-protein kinase JAK3 (Homo sapiens) (UniProt P52333); assay: Inhibition of human recombinant JAK3 at 15 nM related to control ULK1
T2 sequence (whole entry): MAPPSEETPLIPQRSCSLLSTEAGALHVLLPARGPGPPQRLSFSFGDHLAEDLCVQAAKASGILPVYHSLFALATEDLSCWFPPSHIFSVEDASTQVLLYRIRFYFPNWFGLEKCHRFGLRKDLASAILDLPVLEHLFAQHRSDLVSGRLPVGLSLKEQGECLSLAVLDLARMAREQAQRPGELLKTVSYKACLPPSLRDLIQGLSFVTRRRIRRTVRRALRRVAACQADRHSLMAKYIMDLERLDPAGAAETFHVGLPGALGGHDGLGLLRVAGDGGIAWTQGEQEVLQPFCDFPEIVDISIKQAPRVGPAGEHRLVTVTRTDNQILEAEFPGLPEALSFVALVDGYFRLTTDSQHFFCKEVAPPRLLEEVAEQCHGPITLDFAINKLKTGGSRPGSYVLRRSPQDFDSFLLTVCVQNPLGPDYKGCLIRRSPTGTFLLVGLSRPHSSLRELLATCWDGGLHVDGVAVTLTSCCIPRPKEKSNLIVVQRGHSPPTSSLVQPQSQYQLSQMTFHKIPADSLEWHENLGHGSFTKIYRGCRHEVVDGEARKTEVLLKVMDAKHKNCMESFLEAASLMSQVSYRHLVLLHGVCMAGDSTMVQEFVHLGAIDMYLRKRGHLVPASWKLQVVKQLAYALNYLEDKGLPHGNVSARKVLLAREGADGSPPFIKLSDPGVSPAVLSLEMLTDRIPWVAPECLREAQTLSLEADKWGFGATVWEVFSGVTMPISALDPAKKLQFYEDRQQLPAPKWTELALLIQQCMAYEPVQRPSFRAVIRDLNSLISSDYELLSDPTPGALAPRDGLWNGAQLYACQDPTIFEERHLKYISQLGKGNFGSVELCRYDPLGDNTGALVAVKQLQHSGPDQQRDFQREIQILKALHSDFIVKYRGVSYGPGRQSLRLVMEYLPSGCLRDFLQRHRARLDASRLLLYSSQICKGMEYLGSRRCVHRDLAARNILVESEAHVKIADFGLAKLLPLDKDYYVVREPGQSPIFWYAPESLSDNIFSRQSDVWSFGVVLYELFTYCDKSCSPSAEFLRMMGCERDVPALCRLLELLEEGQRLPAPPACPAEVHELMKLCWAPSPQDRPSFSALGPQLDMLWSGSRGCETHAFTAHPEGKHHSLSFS

Sequence of Vascular endothelial growth factor receptor 3 (Homo sapiens) (P35916 whole entry): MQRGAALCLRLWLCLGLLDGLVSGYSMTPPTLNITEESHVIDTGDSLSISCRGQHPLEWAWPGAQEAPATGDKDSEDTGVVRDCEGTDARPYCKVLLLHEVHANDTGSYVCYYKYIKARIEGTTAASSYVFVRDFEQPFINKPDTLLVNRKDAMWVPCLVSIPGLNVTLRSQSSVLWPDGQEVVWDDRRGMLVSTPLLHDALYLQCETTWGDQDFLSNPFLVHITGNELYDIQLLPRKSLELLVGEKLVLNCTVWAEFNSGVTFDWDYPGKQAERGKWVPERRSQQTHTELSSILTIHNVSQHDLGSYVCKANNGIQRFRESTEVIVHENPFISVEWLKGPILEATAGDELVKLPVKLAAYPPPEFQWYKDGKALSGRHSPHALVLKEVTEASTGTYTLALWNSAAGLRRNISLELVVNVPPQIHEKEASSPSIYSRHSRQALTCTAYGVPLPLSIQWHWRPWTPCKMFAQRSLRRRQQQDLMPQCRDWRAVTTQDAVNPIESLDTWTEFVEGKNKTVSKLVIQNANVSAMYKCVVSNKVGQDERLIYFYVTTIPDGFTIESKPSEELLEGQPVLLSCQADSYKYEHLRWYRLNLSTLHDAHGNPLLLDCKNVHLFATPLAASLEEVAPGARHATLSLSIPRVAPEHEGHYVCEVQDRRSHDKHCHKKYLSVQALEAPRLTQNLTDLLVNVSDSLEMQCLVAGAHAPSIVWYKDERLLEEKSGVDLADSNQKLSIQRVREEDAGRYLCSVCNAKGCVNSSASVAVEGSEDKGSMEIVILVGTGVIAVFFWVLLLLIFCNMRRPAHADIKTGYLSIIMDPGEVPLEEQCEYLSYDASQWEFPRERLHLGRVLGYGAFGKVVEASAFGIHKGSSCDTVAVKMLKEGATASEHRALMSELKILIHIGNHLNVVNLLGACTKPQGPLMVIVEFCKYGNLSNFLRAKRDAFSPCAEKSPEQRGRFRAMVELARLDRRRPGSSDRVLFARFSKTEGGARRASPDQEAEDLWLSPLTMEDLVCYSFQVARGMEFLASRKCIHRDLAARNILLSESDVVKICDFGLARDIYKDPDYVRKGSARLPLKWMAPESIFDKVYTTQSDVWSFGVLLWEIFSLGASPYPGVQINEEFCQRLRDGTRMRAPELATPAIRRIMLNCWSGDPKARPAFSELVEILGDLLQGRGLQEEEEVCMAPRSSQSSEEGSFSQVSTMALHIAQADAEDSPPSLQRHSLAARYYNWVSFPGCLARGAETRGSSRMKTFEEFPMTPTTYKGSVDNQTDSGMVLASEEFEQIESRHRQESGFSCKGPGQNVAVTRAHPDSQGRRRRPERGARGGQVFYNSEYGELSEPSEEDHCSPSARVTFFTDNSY
Sequence of Serine/threonine-protein kinase N2 (Homo sapiens) (Q16513 whole entry, looked up): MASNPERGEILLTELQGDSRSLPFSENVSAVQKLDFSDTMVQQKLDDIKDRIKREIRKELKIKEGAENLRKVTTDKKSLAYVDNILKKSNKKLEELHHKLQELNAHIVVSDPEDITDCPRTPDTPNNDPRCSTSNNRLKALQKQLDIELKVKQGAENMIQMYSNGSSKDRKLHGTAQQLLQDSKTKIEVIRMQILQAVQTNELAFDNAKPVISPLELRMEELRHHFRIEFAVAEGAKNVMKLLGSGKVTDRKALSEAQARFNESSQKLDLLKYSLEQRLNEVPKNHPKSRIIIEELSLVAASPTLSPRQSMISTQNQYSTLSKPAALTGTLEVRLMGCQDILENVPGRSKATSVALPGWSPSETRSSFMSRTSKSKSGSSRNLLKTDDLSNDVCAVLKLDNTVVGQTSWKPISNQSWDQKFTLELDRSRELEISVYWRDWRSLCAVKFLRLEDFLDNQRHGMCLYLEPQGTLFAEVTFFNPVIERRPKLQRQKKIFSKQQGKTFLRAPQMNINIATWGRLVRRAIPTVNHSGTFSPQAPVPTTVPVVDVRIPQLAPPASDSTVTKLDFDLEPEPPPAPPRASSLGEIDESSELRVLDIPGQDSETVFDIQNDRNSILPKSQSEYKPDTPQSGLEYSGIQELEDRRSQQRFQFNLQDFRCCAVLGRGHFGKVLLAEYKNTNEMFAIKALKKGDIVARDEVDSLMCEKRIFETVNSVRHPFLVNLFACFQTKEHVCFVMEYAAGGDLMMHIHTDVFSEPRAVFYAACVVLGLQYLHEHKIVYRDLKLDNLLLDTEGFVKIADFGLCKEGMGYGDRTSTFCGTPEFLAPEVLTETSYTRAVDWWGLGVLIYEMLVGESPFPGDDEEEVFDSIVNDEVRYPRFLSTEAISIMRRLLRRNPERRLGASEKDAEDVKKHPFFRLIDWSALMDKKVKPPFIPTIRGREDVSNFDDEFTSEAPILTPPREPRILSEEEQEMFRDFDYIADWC

SMILES	inhibition [1] [%]	fold change (FC) [2]	inhibition [3]	fold change (FC) [4]	inhibition [5] [%]	fold change (FC) [6]
O=C(N[C@@H](C1CC1)C(F)(F)F)c1cc(-c2cnn3cc(-c4ccc(F)cc4)cnc23)cs1	5	0.26	Active	–	–	–
CC(C)[C@H](NC(=O)c1cc(-c2cnn3cc(-c4ccc(OCCN5CCCCC5)cc4)cnc23)cs1)C(F)(F)F	–	–	–	0	0	0
